Only some compounds are listed: those with a hit (about 1.4% of all), similar ones and a draw of the others.
CDK5 inh = inhibitors of human CDK5/p35 kinase, primary screen, biochemical, single concentration. Cyclin-dependent kinase 5 (Homo sapiens) + Cyclin-dependent kinase 5 activator 1 (Homo …. inhibition, % at 10 µM. AID 488839, 2010. Recombinant CDK5/p35, ADP-Glo luminescence, 60 min. actives 0.01% (n = 330,000);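 active = highest replicate inhibition of at least 50% and at least 75% of replicates reaching 50%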;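 also: plate controls were DMSO neutral control for no effect and GW8510 at 10 µM for full effect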
GSK3B inh = human GSK3beta kinase inhibitors, primary screen, biochemical, cell-free homogeneous, HTS. Glycogen synthase kinase-3 beta (Homo sapiens), P49841. GST-GSK3beta kinase, ADP-Glo luminescence, 60 min; active compounds read low. activity score (negative = inhibition), % at 10 µM. actives 0.038% (n = 300,000);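 active = more than half of replicate wells score below -50%, meaning over 50% inhibition versus plate controls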;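 also: 0% = median DMSO wells and -100% = median GW8510 positive control wells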
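Assay system: GST-fused GSK3beta enzyme, cell-free / Medium: Tris pH 7.5 buffer with MgCl2, DTT, BSA, heparin / Also added: peptide substrate plus 25 µM ATP (final) / Compound: 10 µM single point / Timing: kinase reaction with compound 60 min at room temperature / Detection: ADP-Glo luminescence / Benchmarks: DMSO neutral wells and GW8510 at 20 µM as positive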
STK33 inh = inhibitors of purified STK33 kinase, primary screen, biochemical, ADP-Glo luminescence, homogeneous, cell-free; Serine/threonine-protein kinase 33 (Homo sapiens), Q9BYT3; MBP phosphorylation; inhibition, % at 10 µM; actives 0.073% (n = 320,000); AID 2661, 2010;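 active = inhibition at or above 25%, using the most active replicate where run in duplicate; inactive = inhibition below 25%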
Env fusion inh = inhibitors of HIV-1 Env-driven cell-cell fusion, primary screen, HeLa-JRFL effector, CEM21 target cells, luciferase; inhibition, % at 12.3 µM; actives 1.1% (n = 360,000); AID 651610, 2012;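 active = mean replicate inhibition score of at least 50 and every replicate individually at or above 50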;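 also: 0% = plate neutral controls and 100% = maraviroc near 300 nM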
INS-1E GSIS act = GLuc luminescence reporter in INS-1E cells, primary screen for activators of glucose-dependent secretion of insulin; actives 0.61% (n = 370,000); INS-1E GLuc reporter insulin secretion, 2-3 h; activation, % at 16.6 µM;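 active = lowest replicate activation of at least 40%, so every replicate reaches that level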;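 also: 0% = median of neutral control wells and 100% = median of IBMX positive control wells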
GSK3A inh = blockers of GSK3A enzyme activity – biochemical, luminescence, cell-free homogeneous, HTS, primary screen; Glycogen synthase kinase-3 alpha (Homo sapiens), P49840; GSK-3 alpha kinase, ADP-Glo luminescence, 60 min; inhibition, % at 10 µM; actives 0.1% (n = 320,000); AID 2650, 2010;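 active = more than half of replicates show inhibition above 20%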;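 also: GST-tagged GSK-3 alpha with peptide substrate and 25 µM ATP; 0% = DMSO neutral wells and 100% = GW8510 positive control wells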
Target sequence (P49840 whole entry, looked up): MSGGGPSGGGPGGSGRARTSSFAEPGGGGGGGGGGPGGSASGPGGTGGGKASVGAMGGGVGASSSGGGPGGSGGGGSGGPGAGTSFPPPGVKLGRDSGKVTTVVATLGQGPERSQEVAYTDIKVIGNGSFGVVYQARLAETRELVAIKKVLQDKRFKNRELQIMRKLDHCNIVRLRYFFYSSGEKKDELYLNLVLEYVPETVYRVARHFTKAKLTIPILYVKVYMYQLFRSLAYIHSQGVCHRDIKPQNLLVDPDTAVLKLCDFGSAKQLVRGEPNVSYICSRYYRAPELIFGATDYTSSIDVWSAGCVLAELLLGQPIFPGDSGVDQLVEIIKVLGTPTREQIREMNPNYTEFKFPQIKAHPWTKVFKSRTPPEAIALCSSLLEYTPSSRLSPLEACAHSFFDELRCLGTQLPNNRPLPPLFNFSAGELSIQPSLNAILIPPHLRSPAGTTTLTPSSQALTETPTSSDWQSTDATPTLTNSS
Active calls of the source: *; ? = inconclusive; . = no result given; [ ] = remark or other dose.

SMILES	CDK5 inh	GSK3B inh	STK33 inh	Env fusion inh	INS-1E GSIS act	GSK3A inh
C[C@H]1CCCCO[C@H](CN(C)S(=O)(=O)c2cccs2)[C@@H](C)CN([C@@H](C)CO)C(=O)c2cc(NS(=O)(=O)c3ccc(F)cc3)ccc2O1	.	.	.	-50[16.7 µM]	-9	.
C[C@@H]1CN([C@@H](C)CO)C(=O)Cc2cc(NC(=O)Cc3cn(C)c4ccccc34)ccc2O[C@H]1CN(C)C(=O)Nc1ccccc1	.	.	.	-1[16.7 µM]	0	.
CC(C)NC(=O)Nc1ccc2c(c1)CC(=O)N([C@@H](C)CO)C[C@H](C)[C@H](CN(C)S(=O)(=O)c1cccs1)O2	.	.	.	57*[16.7 µM]	4	.
C/C=C/c1ccc(C2[C@@H]3CN(S(=O)(=O)c4ccccc4)C[C@H]2N3)cc1 (some centres not stated)	.	.	.	.	10	.
COc1ccc(COC[B-](F)(F)F)cc1	.	.	.	.	44*	.
C[C@@H]1CN([C@@H](C)CO)C(=O)c2cccc(NS(=O)(=O)c3ccccc3)c2O[C@@H]1CN(C)C	.	.	.	.	11	.
CCOC(=O)[C@H]1[C@H]2COc3ccccc3[C@@H]2N2C(=O)c3c(C)cc(C)cc3NC(=O)[C@@]12C	-2	.	1	89*	-16	3
CN(C)C(=O)[C@H]1[C@H](CO)[C@H]2Cn3c(ccc(/C=C/c4ccccc4)c3=O)[C@H]2N1CC1CC1	.	.	.	-20[16.7 µM]	-8	.
Cc1ccc(-c2ccc(/C=N/NC(=S)Nc3ccccc3)o2)cc1[N+](=O)[O-]	0	-3	-1	17	0	2
O=C(Nc1cccc(C(=O)O)c1)Nc1ccc2c(c1)OCO2	-1	0	1	83*	10	-4
O=C(c1cc(COc2cccc3cnccc23)on1)N1CCCC(CCCO)C1 (configuration not stated)	0	-2	0	57*	-54	3
COc1ccc(CNCCC(c2ccc(OC(C)C)cc2)c2ccccc2OC)cc1 (configuration not stated)	-1	3	0	?	5	-1
COc1c(-c2ccc(O)cc2)oc2cc(O)cc(O)c2c1=O	5	.	9	.	6	54*
CNC(=S)N/N=C/c1ccc(-c2ccc(Cl)c([N+](=O)[O-])c2)o1	1	2	0	7	46*	-1
COc1ccc(S(=O)(=O)Nc2ccc3c(c2)C(=O)N([C@H](C)CO)C[C@H](C)[C@@H](CN(C)S(=O)(=O)c2ccc(F)cc2)OCCCC[C@H](C)O3)cc1	.	.	.	7[16.7 µM]	3	.
CCCCNc1nc(N)ncc1[N+](=O)[O-]	2	1	3	-9	55*	6
O=[N+]([O-])c1cccc(COc2ccccc2CN2CCCCC2)c1	0	.	.	-99	56*	.
OCC1OC(n2cnc3c(NCc4ccco4)ncnc32)C(O)C1O (configuration not stated)	2	.	.	70*	.	.
Cc1cc(C)cc(NC(=O)c2ccc(CN3CCc4ccccc4C3)cc2)c1	-1	1	-2	10	-16	-2
CN(C)C(=O)c1cccc(-c2ccc3c(c2)[C@@H]2[C@@H](CCN2S(=O)(=O)c2cn(C)cn2)[C@H](CO)N3)c1	.	.	.	.	7	.
CCOC(=O)[C@@H]1[C@H]2COc3cc(OC)ccc3[C@@H]2N2C(=O)N(c3ccc(C(F)(F)F)cc3)C(=O)[C@@]12C	4	1	-1	-25	-32	-1
CC(OC(=O)C1COc2ccccc2O1)C(=O)c1ccccc1 (configuration not stated)	.	.	.	-5	48*	.
CCOc1ccc(CCNC(=O)COc2cccc(-n3cnnn3)c2)cc1OCC	-1	3	1	1	44*	-1
Cc1c(NC(=O)c2cccc(NC(=O)COc3ccccc3)c2)c(=O)n(-c2ccccc2)n1C	0	.	.	1	6	.
CCS(=O)(=O)Nc1ccc2c(c1)C(=O)N(C)C[C@@H](OC)[C@H](C)CN(C(=O)C1CCC1)[C@@H](C)CO2	.	.	.	-1[16.7 µM]	-3	.
Nc1cc2ccncc2c2ccccc12	5	-2	19	62*	-10	1
CSc1ccc(C(=O)C2CCCN(C(=O)c3ccc4c(c3)no[n+]4[O-])C2)cc1 (configuration not stated)	0	-2	0	-31	42*	1

Bioassay records from PubChem BioAssay.
